A selection: hits, their analogues and other compounds. The true share with any hit is near 2.2%.
COUP-TFII inh = inhibitors of human COUP-TFII (NR2F2); P24468; HEK293T NGFI-A luciferase reporter, luminescence; inhibition, % at 8.6 µM; 370,000 compounds, 0.7% hits;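 active means inhibition above a per-plate cutoff, mean inhibition of test wells between control levels plus 3 SD, cut at about 38% in these data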;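 further: cells cotransfected with COUP-TFII expression vector driving the NGFI-A reporter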
Target sequence (P24468 whole entry, looked up): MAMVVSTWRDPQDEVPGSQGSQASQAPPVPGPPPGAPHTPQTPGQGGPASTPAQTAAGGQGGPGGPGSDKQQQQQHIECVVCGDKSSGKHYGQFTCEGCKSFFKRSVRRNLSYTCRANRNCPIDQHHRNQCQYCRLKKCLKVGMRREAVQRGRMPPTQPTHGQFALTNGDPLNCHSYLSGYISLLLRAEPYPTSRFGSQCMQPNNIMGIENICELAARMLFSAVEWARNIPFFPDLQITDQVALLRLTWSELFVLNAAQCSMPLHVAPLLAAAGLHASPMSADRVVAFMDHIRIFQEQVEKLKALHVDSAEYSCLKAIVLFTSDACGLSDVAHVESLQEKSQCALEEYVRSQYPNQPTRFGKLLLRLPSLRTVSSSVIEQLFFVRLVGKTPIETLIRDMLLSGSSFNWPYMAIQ
NR2E3 ag-1 = activates human photoreceptor nuclear receptor NR2E3; GST-NR2E3/biotin-RetCOR TR-FRET, 1536-well; 320,000 compounds, 0.12% hits; inhibition of corepressor binding, % at 4.78 µM; AID 2300;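 active means percent inhibition above the cutoff of mean plus 3 SD of all tested compounds, set per screening campaign, cut at about 20% in these data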
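Material – GST-tagged NR2E3 plus biotinylated RetCOR corepressor · Quantity – NR2E3 fusion 1.35 nM · Times – 5 h incubation at 4 °C · Medium – pH 7.5 Tris-based buffer · Technique – TR-FRET, Eu(K)-anti-GST donor, streptavidin-D2 acceptor, ex 340, em 617/671 nm · Benchmarks – high control biotin, low control 0.6% DMSO · Format – 1536-well plates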
SMARCA2 act = activators of SMARCA2 function; MG213 cells, MMTV-luciferase reporter, dexamethasone, overnight; activation, % at 9.1 µM; 370,000 compounds, 1% hits; in the data active means activation above about 7.8%
NR2E3 ag-2 = activates human NR2E3 receptor; AID 602229; 360,000 compounds, 0.35% hits; Q9Y5X4; CHO-S Gal4-NCOR/VP16-NR2E3 two-hybrid, luciferase; inhibition of corepressor binding, % at 3.98 µM;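 active means inhibition above the mean of all tested compounds plus 3 SD, cut at about 70% in these data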;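 further: higher means lower luciferase signal from less NR2E3 corepressor binding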
GalR3 antag = human GalR3 antagonism; O60755; HEK293 GalR3-CNG cAMP membrane potential fluorescence; galR3 body fused to GalR1 C-terminus; inhibition, % at 3 µM; 360,000 compounds, 0.44% hits; AID 651719;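 active means inhibition above the screen-wide average plus 3 SD, cut at about 13% in these data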;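 further: forskolin and galanin both at EC90 stimulate the cells; cAMP rise reported by CNG channel membrane potential dye signal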
Target sequence (O60755 1-299 limits assumed): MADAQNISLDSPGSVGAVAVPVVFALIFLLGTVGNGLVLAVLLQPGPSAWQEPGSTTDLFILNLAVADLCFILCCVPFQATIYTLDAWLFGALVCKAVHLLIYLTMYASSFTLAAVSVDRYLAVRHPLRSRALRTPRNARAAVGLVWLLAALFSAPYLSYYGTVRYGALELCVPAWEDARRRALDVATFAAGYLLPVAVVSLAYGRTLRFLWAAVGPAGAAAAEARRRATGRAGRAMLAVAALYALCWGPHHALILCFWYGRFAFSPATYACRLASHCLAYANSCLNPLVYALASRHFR
GalR3 conf = GalR3 (human) antagonism, confirmation; HEK293 GalR3 CNG cAMP biosensor, membrane potential fluorescence; galR3 fused to GalR1 carboxy tail; challenged with forskolin and galanin at EC90; shares compounds with GalR3 antag; 1,600 compounds, 59% hits; AID 652245; inhibition, % at 3 µM;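 active means inhibition above the primary screen's cutoff, the mean inhibition of all screened compounds plus 3 SD, cut at about 13% in these data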
HEK-CNG parental = acts as nonspecific agonist in parental HEK-CNG cells; HEK293-CNG parental cells, cAMP membrane potential fluorescence; normalised: DMSO wells 0%, forskolin wells 100%; shares compounds with GalR3 antag; 1,600 compounds, 10% hits; activation, % at 3 µM; in the data active means activation above about 1.3%
Of the large screens only hits and unclear results are named; the others gave an inactive call (follow-up assays come after a bar, where shown).

[O-][n+]1c2cc(C(F)(F)F)ccc2c2n1CCN=C2c1ccc(Cl)cc1	none (no result: GalR3 antag) | GalR3 conf inactive | HEK-CNG parental inactive
CCCC(=O)OCCNc1cc(Sc2nc3ccccc3[nH]2)c2nonc2c1[N+](=O)[O-]	GalR3 antag 26.3 | GalR3 conf 35.0 | HEK-CNG parental inactive
Cc1ccccc1CN1CCCCC(NC(=O)Nc2ccccc2-c2ccccc2)C1=O (centres undefined)	none (no result: NR2E3 ag-1, NR2E3 ag-2, GalR3 antag)
COc1ccc(NC(=O)Cn2c(=O)oc3cc(S(=O)(=O)N4CCCC4)ccc32)cc1	none
COn1c(SCc2cccnc2)nc2ccccc2c1=O	none (no result: GalR3 antag) | GalR3 conf inactive | HEK-CNG parental inactive
COc1ccccc1-c1noc(CCCC(=O)NC2CCCC2)n1	none
CCCc1ccc(C(=O)NC(=O)c2ccccc2O)cc1	GalR3 antag 13 | GalR3 conf 49 | HEK-CNG parental inactive
CC(C)(C)CN1C(N)=NC[C@@H]1Cc1ccccc1	none (no result: GalR3 antag) | GalR3 conf inactive | HEK-CNG parental inactive
Cc1nc(SCc2nc3ccccc3[nH]2)c2oc3ccc(Br)cc3c2n1	GalR3 antag 13.5 (no result: NR2E3 ag-1) | GalR3 conf 28.2 | HEK-CNG parental inactive
Cc1cc(Cl)ccc1OCC(=O)N/N=C/c1ccc[nH]1	none (no result: NR2E3 ag-1, SMARCA2 act, NR2E3 ag-2, GalR3 antag)
CCOc1ccccc1NC(=O)NNC(=O)CCn1nc(C)c([N+](=O)[O-])c1C	none (no result: NR2E3 ag-1, NR2E3 ag-2, GalR3 antag)
Cc1nc(N2N=C(c3ccc(Cl)cc3)CC2c2ccco2)sc1C(=O)N(C)C (centres undefined)	GalR3 antag 21 | GalR3 conf inactive | HEK-CNG parental inactive
O=C(Nc1ccccc1)c1ccc(CN2CCc3ccccc3C2)cc1	GalR3 antag 92 | GalR3 conf 102 | HEK-CNG parental inactive
O=c1[nH]c2cc(Br)c(Br)nc2[nH]1	none (no result: NR2E3 ag-1, NR2E3 ag-2, GalR3 antag)
CC(C)(C)OC(=O)CC[C@@H](C(=O)NCCCCCCCCCCC(=O)N1CCN(C(=O)OC(C)(C)C)CC1)n1cc(CCCCCNC(=O)OC(C)(C)C)nn1	none
CCOc1cccc(C2C(C(=O)c3ccco3)=C(O)C(=O)N2c2nnc(C)s2)c1 (centres undefined)	GalR3 antag 21.6 | GalR3 conf inactive | HEK-CNG parental inactive
CC(C)=CCC[C@@]1(C(=O)O)[C@H]2CC=C(CO)[C@@H]1CC/C(C)=C/CC/C(C)=C/C2	none (no result: NR2E3 ag-1, NR2E3 ag-2, GalR3 antag)
O=C(COCc1ccccc1)N1CCC(Oc2cccnc2)CC1	none (no result: NR2E3 ag-1, NR2E3 ag-2, GalR3 antag)
CCNC(=O)NC(=O)C(C)OC(=O)[C@H](C)NS(=O)(=O)c1c(C)c(C)cc(C)c1C (some centres undefined)	GalR3 antag 39.4 | GalR3 conf inactive | HEK-CNG parental inactive
CCCCC[C@H](O)/C=C/C1C(=O)C=C[C@H]1C/C=C\CCCC(=O)OC (some centres undefined)	GalR3 antag 64 (no result: NR2E3 ag-1) | GalR3 conf 80 | HEK-CNG parental inactive
O=C(O)c1ccc(NC(=O)c2cccc(S(=O)(=O)Nc3ccc(C(=O)O)cc3)c2)cc1	none
Clc1cccc(CN2CCN(c3ncc(Cc4ccccc4)cn3)CC2)c1Cl	GalR3 antag 55.0 (no result: NR2E3 ag-1, NR2E3 ag-2) | GalR3 conf 105.6 | HEK-CNG parental inactive
C=CCNc1nc2c(c(=O)n(C)c(=O)n2C)n1CCCCCC	COUP-TFII inh 61.0, GalR3 antag 40.6 | GalR3 conf 83.0 | HEK-CNG parental inactive
O=C(NNC(=O)c1ccc2ccccc2n1)c1ccc(O)cc1	none
CC(C)CSc1nnc(N)s1	GalR3 antag 14 | GalR3 conf inactive | HEK-CNG parental inactive
N/C(=N\NS(=O)(=O)c1ccc(Cl)cc1)c1ccccn1	GalR3 antag 13.8 | GalR3 conf inactive | HEK-CNG parental inactive
O=C(NCc1ccco1)C1CCCN(S(=O)(=O)c2ccccc2[N+](=O)[O-])C1 (centres undefined)	none (no result: NR2E3 ag-1, NR2E3 ag-2, GalR3 antag)
O=C(O)CCCn1cc(NC(=O)c2c(F)cccc2F)cn1	GalR3 antag 15.4 | GalR3 conf inactive | HEK-CNG parental inactive
COc1ccc2c(CCNC(N)=S)c[nH]c2c1	none
CCOc1cc(CNCCSc2nnnn2C)cc(Br)c1OCc1ccccc1F	none
O=[N+]([O-])c1cccc(OC[C@@H](O)CN2CCC(C(O)(c3ccccc3)c3ccccc3)CC2)c1	none (no result: NR2E3 ag-1, NR2E3 ag-2, GalR3 antag)
Nn1c(SCC(=O)N2c3ccccc3Sc3ccc(Cl)cc32)nnc1-c1cc(-c2ccc(F)cc2)n[nH]1	none (no result: NR2E3 ag-1, NR2E3 ag-2, GalR3 antag)
CC(=O)c1c(N2CCCCC2)nc(=S)n(-c2ccccc2)c1C	none (no result: GalR3 antag) | GalR3 conf inactive | HEK-CNG parental inactive
Cc1ccc(NC(=O)c2ccc(CN3CCc4ccccc4C3)cc2)cc1	GalR3 antag 27 | GalR3 conf 104 | HEK-CNG parental inactive
CC(=O)N1Cc2ccccc2CC1C(=O)OCC(=O)c1c(N)n(C)c(=O)n(C)c1=O (centres undefined)	none (no result: NR2E3 ag-1)
CC(C)(C)OC(=O)NCCCCCc1nnc(SCC(=O)Nc2cccc(Cl)c2)o1	GalR3 antag 17 | GalR3 conf 77 | HEK-CNG parental inactive
Cc1ccc(C(=O)C2=C(O)C(=O)N(Cc3cccnc3)C2c2cccc([N+](=O)[O-])c2)o1 (centres undefined)	none
CCOC(=O)c1c(O)c(Cl)c(C)[nH]c1=O	GalR3 antag 16 | GalR3 conf 19 | HEK-CNG parental inactive
Clc1ccc(/C=C\c2nccc3c2[nH]c2ccccc23)cc1	none (no result: NR2E3 ag-1)
COc1cccc(OC)c1NC(=O)OCCN1CCCC12CCC(c1ccccc1)CC2 (centres undefined)	none (no result: NR2E3 ag-1, SMARCA2 act, NR2E3 ag-2, GalR3 antag)
O=C(Nc1ccccc1)Nc1cc([N+](=O)[O-])ccc1F	GalR3 antag 21.3 | GalR3 conf inactive | HEK-CNG parental inactive
Cc1ccc(CN2C(=O)CCC2C(=O)NCCCN2CCC(C)CC2)cc1 (centres undefined)	none (no result: NR2E3 ag-1, GalR3 antag) | GalR3 conf inactive | HEK-CNG parental inactive
COc1ccc(O)c(C(=O)c2cnc3nc4ccccc4n3c2)c1	GalR3 antag 22.0 | GalR3 conf 17.6 | HEK-CNG parental inactive
Cc1cc([N+](=O)[O-])ccc1NC(=O)Nc1ccccc1F	none
CCc1ccc(OCC(=O)Nc2ccc(-c3cc4ccccc4oc3=O)c(OC)c2)cc1	GalR3 antag 26 | GalR3 conf 66 | HEK-CNG parental inactive
O=C(CCCN1C(=O)/C(=C/c2ccco2)SC1=S)Nc1ccccc1C(=O)O	none
Cc1ccc(-c2nnc(COC(=O)c3cc(=O)[nH]c4ccccc34)o2)cc1	GalR3 antag 12.9 | GalR3 conf inactive | HEK-CNG parental inactive
O=C(NNC(=S)NC(=O)c1ccccc1[N+](=O)[O-])c1ccccc1O	GalR3 antag 31 | GalR3 conf inactive | HEK-CNG parental inactive

Source: PubChem BioAssay (The Scripps Research Institute Molecular Screening Center)
